Data as given in ChEMBL document CHEMBL1126263, “Development of high-affinity 5-HT3 receptor antagonists. 2. Two novel tricyclic benzamides” (J Med Chem, 1992).

Tests used:
Format in all cases: functional
Mustela putorius furo [1] = experiment: Antiemetic potency was tested against cisplatin-induced emetic latency period in ferret after oral administration
In short: (§1)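 Ferret cisplatin-emesis model, iv or po pretreatment 30 or 60 min before cisplatin. Emetic latency read-out given as ED100, the dose raising emetic latency 100% over the control period. Based on 3–10 animals per dose, at least three per compound.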

Mustela putorius furo [2] = experiment: Antiemetic potency was tested against cisplatin-induced emetic episodes in ferret after oral administration
In short: (§2)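 Ferret cisplatin-emesis model. Drug given iv or po, 30 or 60 min before cisplatin. Emetic episodes counted and ED50 derived from 3–10 animals per dose, at least three per compound. Control emetic episode means were reported.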

Mustela putorius furo [3] = experiment: The compound was evaluated for the percentage increase in the emetic latency period to first emetic episode against cisplatin induced emesis in ferret (intravenous administration)
In short: (§3)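 Ferrets receive the test agent iv as a pretreatment before the cisplatin challenge; the table footnotes give 30 min and 60 min pretreatment times. Each dose uses 3–10 animals, with at least three doses per agent.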

Mustela putorius furo [4] = experiment: Ratio of number of animals protected to the number of tested against cisplatin-induced emesis in ferret upon intravenous administration; 0/3; in short: as §3
Mustela putorius furo [5] = experiment: The compound was evaluated for the percentage reduction in the emetic episodes against cisplatin induced emesis in ferret (intravenous administration); in short: as §3
Mustela putorius furo [6] = experiment: Ratio of number of animals protected to the number of tested against cisplatin-induced emesis in ferret upon intravenous administration; 0/5; in short: as §3
Mustela putorius furo [7] = experiment: The compound was evaluated for the percentage reduction in the emetic episodes against cisplatin-induced emesis in ferret (intravenous administration); in short: as §3
Mustela putorius furo [8] = experiment: Antiemetic potency against cisplatin-induced emetic latency period in ferret after intravenous administration; in short: as §1
Mustela putorius furo [9] = experiment: The compound was evaluated for the percentage increase in the emetic latency period against cisplatin-induced emesis in ferret (oral administration)
In short: (§4)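 Ferrets dosed orally in 0.5% methylcellulose vehicle 60 min before cisplatin and observed for 240 min. Scored for complete protection (protected/tested), mean % reduction in emetic episodes and mean % increase in emetic latency. Non-vomiting animals were assigned 240 min latency. Significance versus vehicle group at p<0.05 or p<0.01.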

Mustela putorius furo [10] = experiment: Antiemetic potency against cisplatin-induced emetic episodes in ferret after intravenous administration; in short: as §2
Mustela putorius furo [11] = experiment: Ratio of number of animals protected to the number of tested against cisplatin-induced emesis in ferret upon intravenous administration; 0/4; in short: as §3
Mustela putorius furo [12] = experiment: Ratio of number of animals protected to the number of tested against cisplatin-induced emesis in ferret upon intravenous administration; 2/4; in short: as §3
Mustela putorius furo [13] = experiment: Mean percent increase in emetic episode evaluated by giving RG 12915 (0.003 mg/kg) 60 min prior to cisplatin (orally) in ferret; in short: as §4
Mustela putorius furo [14] = experiment: Mean percent increase in emetic episode evaluated by giving RG 12915 (0.010 mg/kg) 60 min prior to cisplatin (orally) in ferret; in short: as §4
Mustela putorius furo [15] = experiment: Compound was evaluated for Percent protected by giving 0.5% methylcellulose 60 min prior to cisplatin (orally) in ferret; in short: as §4
Mustela putorius furo [16] = experiment: Compound was evaluated for Percent protected by giving RG 12915 (0.003 mg/kg) 60 min prior to cisplatin (orally) in ferret; in short: as §4
Mustela putorius furo [17] = experiment: Compound was evaluated for Percent protected by giving RG 12915 (0.010 mg/kg) 60 min prior to cisplatin (orally) in ferret; in short: as §4
Mustela putorius furo [18] = experiment: Compound was evaluated for Percent protected by giving RG 12915 (0.03 mg/kg) 60 min prior to cisplatin (orally) in ferret; in short: as §4
Mustela putorius furo [19] = experiment: Compound was evaluated for Percent protected by giving RG 12915 (0.1 mg/kg) 60 min prior to cisplatin (orally) in ferret; in short: as §4
Mustela putorius furo [20] = experiment: Compound was evaluated for Percent protected by giving RG 12915 (1.0 mg/kg) 60 min prior to cisplatin (orally) in ferret; in short: as §4
Mustela putorius furo [21] = experiment: Mean percent increase in emetic episode evaluated by giving RG 12915 (0.03 mg/kg) 60 min prior to cisplatin (orally) in ferret; in short: as §4
Mustela putorius furo [22] = experiment: Mean percent increase in emetic episode evaluated by giving RG 12915 (0.1 mg/kg) 60 min prior to cisplatin (orally) in ferret; in short: as §4
Mustela putorius furo [23] = experiment: Mean percent increase in emetic episode evaluated by giving RG 12915 (1.0 mg/kg) 60 min prior to cisplatin (orally) in ferret; in short: as §4
Mustela putorius furo [24] = experiment: Ratio of no. of protected and no. of tested evaluated by giving 0.5% methylcellulose 60 min prior to cisplatin (orally) in ferret; 0/22; in short: as §4
Mustela putorius furo [25] = experiment: Ratio of no. of protected and no. of tested evaluated by giving RG 12915 (0.003 mg/kg) 60 min prior to cisplatin (orally) in ferret; 1/4; in short: as §4
Mustela putorius furo [26] = experiment: Ratio of no. of protected and no. of tested evaluated by giving RG 12915 (0.010 mg/kg) 60 min prior to cisplatin (orally) in ferret; 5/12; in short: as §4
Mustela putorius furo [27] = experiment: Ratio of no. of protected and no. of tested evaluated by giving RG 12915 (0.03 mg/kg) 60 min prior to cisplatin (orally) in ferret; 4/4; in short: as §4
Mustela putorius furo [28] = experiment: Ratio of no. of protected and no. of tested evaluated by giving RG 12915 (0.1 mg/kg) 60 min prior to cisplatin (orally) in ferret; 6/6; in short: as §4
Mustela putorius furo [29] = experiment: Ratio of no. of protected and no. of tested evaluated by giving RG 12915 (1.0 mg/kg) 60 min prior to cisplatin (orally) in ferret; 7/10; in short: as §4
Mustela putorius furo [30] = experiment: Mean percent reduction in emetic episode evaluated by giving RG 12915 (0.003 mg/kg) 60 min prior to cisplatin (orally) in ferret; in short: as §4
Mustela putorius furo [31] = experiment: Mean percent reduction in emetic episode evaluated by giving RG 12915 (0.010 mg/kg) 60 min prior to cisplatin (orally) in ferret; in short: as §4
Mustela putorius furo [32] = experiment: Mean percent reduction in emetic episode evaluated by giving RG 12915 (0.03 mg/kg) 60 min prior to cisplatin (orally) in ferret; in short: as §4
Mustela putorius furo [33] = experiment: Mean percent reduction in emetic episode evaluated by giving RG 12915 (0.1 mg/kg) 60 min prior to cisplatin (orally) in ferret; in short: as §4
Mustela putorius furo [34] = experiment: Mean percent reduction in emetic episode evaluated by giving RG 12915 (1.0 mg/kg) 60 min prior to cisplatin (orally) in ferret; in short: as §4
Mustela putorius furo [35] = experiment: The compound was evaluated for the percentage increase in the emetic latency period to first emetic episode against cisplatin-induced emesis in ferret (intravenous administration); in short: as §3

O=C(N[C@H]1CN2CCC1CC2)c1cc(Cl)cc2c1O[C@H]1CCC[C@H]2C1
ED100 (Mustela putorius furo [1]): >1 mg/kg
ED50 (Mustela putorius furo [2]): > 1 mg/kg

CN1CCCC1CCNC(=O)c1cc(Cl)cc2c1OC1CCCCC21 (stereo not drawn)
Increase (Mustela putorius furo [3]): -0.9%
Ratio (Mustela putorius furo [4]): 0
Reduction (Mustela putorius furo [5]): -38.1%

CCN(CC)CCNC(=O)c1cc(Cl)cc2c1OC1CCCCC21 (stereo not drawn)
Increase (Mustela putorius furo [3]): 6.5%
Ratio (Mustela putorius furo [6]): 0
Reduction (Mustela putorius furo [7]): 2.2%

O=C(N[C@H]1CN2CCC1CC2)c1cc(Cl)cc2c1O[C@H]1CCC[C@@H]2C1
ED100 (Mustela putorius furo [1]): 0.408 mg/kg
ED50 (Mustela putorius furo [2]): 0.085 mg/kg

O=C(NC1CN2CCC1CC2)c1cc(Cl)cc2c1OC1CCCCC21 (stereo not drawn)
ED100 (Mustela putorius furo [8]): 0.011 mg/kg
ED100 (Mustela putorius furo [9]): 0.011 mg/kg
ED50 (Mustela putorius furo [10]): 0.006 mg/kg
ED50 (Mustela putorius furo [2]): 0.005 mg/kg

O=C(NC1CN2CCC1CC2)c1cc(Cl)cc2c1OC1CCCC2C1 (stereo not drawn)
ED100 (Mustela putorius furo [1]): 0.022 mg/kg
ED50 (Mustela putorius furo [2]): 0.079 mg/kg

O=C(NCCc1c[nH]cn1)c1cc(Cl)cc2c1OC1CCCCC21 (stereo not drawn)
Increase (Mustela putorius furo [3]): 27.6%
Ratio (Mustela putorius furo [11]): 0
Reduction (Mustela putorius furo [5]): 44.4%

O=C(NCCN1CCOCC1)c1cc(Cl)cc2c1OC1CCCCC21 (stereo not drawn)
Increase (Mustela putorius furo [3]): 110.9%
Ratio (Mustela putorius furo [12]): 2
Reduction (Mustela putorius furo [5]): 48.9%

O=C(N[C@@H]1CN2CCC1CC2)c1cc(Cl)cc2c1O[C@@H]1CCCC[C@H]21
ED100 (Mustela putorius furo [1]): 0.258 mg/kg
ED50 (Mustela putorius furo [2]): 0.041 mg/kg

O=C(N[C@@H]1CN2CCC1CC2)c1cc(Cl)cc2c1O[C@H]1CCC[C@@H]2C1
ED100 (Mustela putorius furo [8]): 0.006 mg/kg
ED100 (Mustela putorius furo [1]): 0.01 mg/kg
ED50 (Mustela putorius furo [10]): 0.009 mg/kg
ED50 (Mustela putorius furo [2]): 0.007 mg/kg

O=C(N[C@@H]1CN2CCC1CC2)c1cc(Cl)cc2c1O[C@@H]1CCC[C@H]2C1
ED100 (Mustela putorius furo [1]): 0.29 mg/kg
ED50 (Mustela putorius furo [2]): 0.061 mg/kg

O=C(NC1CN2CCC1CC2)c1cc(Cl)cc2c3c(oc12)CCCC3 (stereo not drawn)
ED100 (Mustela putorius furo [1]): 0.272 mg/kg
ED50 (Mustela putorius furo [2]): 0.033 mg/kg

O=C(N[C@H]1CN2CCC1CC2)c1cc(Cl)cc2c1O[C@@H]1CCCC[C@H]21
ED100 (Mustela putorius furo [1]): >3 mg/kg
ED50 (Mustela putorius furo [2]): 0.084 mg/kg

O=C(N[C@H]1CN2CCC1CC2)c1cc(Cl)cc2c1O[C@H]1CCCC[C@@H]21
ED100 (Mustela putorius furo [1]): 0.107 mg/kg
ED50 (Mustela putorius furo [2]): 0.056 mg/kg

O=C(N[C@@H]1CN2CCC1CC2)c1cc(Cl)cc2c1O[C@H]1CCCC[C@@H]21
ED100 (Mustela putorius furo [8]): 0.007 mg/kg
ED100 (Mustela putorius furo [9]): 0.005 mg/kg
ED50 (Mustela putorius furo [10]): 0.004 mg/kg
ED50 (Mustela putorius furo [2]): 0.004 mg/kg
Increase (Mustela putorius furo [13]): 53%
Increase (Mustela putorius furo [14]): 105%
Protected (Mustela putorius furo [15]): 0%
Protected (Mustela putorius furo [16]): 25%
Protected (Mustela putorius furo [17]): 42%
Protected (Mustela putorius furo [18]): 100%
Protected (Mustela putorius furo [19]): 100%
Protected (Mustela putorius furo [20]): 70%
Increase (Mustela putorius furo [21]): 195%
Increase (Mustela putorius furo [22]): 195%
Increase (Mustela putorius furo [23]): 171%
Ratio (Mustela putorius furo [24]): 0
Ratio (Mustela putorius furo [25]): 1
Ratio (Mustela putorius furo [26]): 5
Ratio (Mustela putorius furo [27]): 4
Ratio (Mustela putorius furo [28]): 6
Ratio (Mustela putorius furo [29]): 7
Reduction (Mustela putorius furo [30]): 24%
Reduction (Mustela putorius furo [31]): 57%
Reduction (Mustela putorius furo [32]): 100%
Reduction (Mustela putorius furo [33]): 100%
Reduction (Mustela putorius furo [34]): 90%

Cn1cccc1CCNC(=O)c1cc(Cl)cc2c1OC1CCCCC21 (stereo not drawn)
Increase (Mustela putorius furo [35]): 1%
Ratio (Mustela putorius furo [11]): 0
Reduction (Mustela putorius furo [5]): 51.7%

CN1C2CCCC1CC(NC(=O)c1nn(C)c3ccccc13)C2 (stereo not drawn) [GRANISETRON]
ED100 (Mustela putorius furo [8]): 0.082 mg/kg
ED100 (Mustela putorius furo [1]): 0.117 mg/kg

CCN(CC)CCNC(=O)c1cc(Cl)c(N)cc1OC [METOCLOPRAMIDE]
ED100 (Mustela putorius furo [8]): 2.1 mg/kg
ED100 (Mustela putorius furo [1]): >5 mg/kg

Cc1nccn1CC1CCc2c(c3ccccc3n2C)C1=O (stereo not drawn) [ONDANSETRON]
ED100 (Mustela putorius furo [8]): 0.015 mg/kg
ED100 (Mustela putorius furo [1]): 0.031 mg/kg
ED50 (Mustela putorius furo [10]): 0.008 mg/kg
ED50 (Mustela putorius furo [2]): 0.28 mg/kg
